Source: PubChem BioAssay (several laboratories)
Hits are enriched below; roughly 2% of the tested compounds scored in any of these assays.
CAL PDZ FP-1: human CAL PDZ-peptide interaction inhibition; 330,000 tested, 0.02% active; Q9HD26; purified CAL PDZ, TMR-peptide fluorescence polarization, 1 h; inhibition, % at 20 µM;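 active means highest replicate inhibition of at least 40%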;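 further: plate controls were DMSO neutral control wells for no effect and unlabeled competitor peptide control wells for full effect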
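Material: tagged CAL PDZ protein CerCALP, purified; buffer or medium: sodium phosphate/NaCl buffer pH 7.4 with TCEP, IgG, Thesit; also added: fluorescent TMR peptide probe; schedule: 1 h incubation at room temperature before polarization reading; technique: fluorescence polarization from S- and P-plane intensities, G-factor corrected; control set: unlabelled peptide and DMSO controls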
PKA-R2B act: activators of human PKA-R2B complex; 340,000 tested, 0.079% active; activation, % at 11.4 µM; PKA-R2B holoenzyme dissociation, Cy5-IP20 fluorescence polarization; R2B truncated from residue 108, S112A mutant; 0% DMSO only, 100% 113 µM cGMP; AID 504700;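 active means activation above a cutoff set at the mean over all compounds plus 3 SD, cut at about 18% in these data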;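 further: higher means more holoenzyme dissociation and a rise in polarization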
dFosB act-1: enhances mouse delta FosB homodimer DNA binding. P13346. purified delta FosB, TAMRA-CDK5 oligo fluorescence polarization; percent of positive-control signal above neutral wells. 340,000 tested, 0.99% active. activation, % at 25 µM;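 active means mean activation above about 17%, with every replicate also reaching it, limit read from the data, passing the limit was not always enough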
NTR1 ag: agonists of human neurotensin receptor NTR1 | P30989 | NTR1-U2OS beta-arrestin-GFP spot imaging, agonist mode | activation, % at 20 µM | 330,000 tested, 0.17% active;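 active means activation at or above 40% of the spot to cytoplasm intensity ratio, with at least 20 cells analyzed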;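 further: 0% = DMSO without peptide and 100% = 100 nM NTR1 peptide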
Target sequence (P30989 whole entry, looked up): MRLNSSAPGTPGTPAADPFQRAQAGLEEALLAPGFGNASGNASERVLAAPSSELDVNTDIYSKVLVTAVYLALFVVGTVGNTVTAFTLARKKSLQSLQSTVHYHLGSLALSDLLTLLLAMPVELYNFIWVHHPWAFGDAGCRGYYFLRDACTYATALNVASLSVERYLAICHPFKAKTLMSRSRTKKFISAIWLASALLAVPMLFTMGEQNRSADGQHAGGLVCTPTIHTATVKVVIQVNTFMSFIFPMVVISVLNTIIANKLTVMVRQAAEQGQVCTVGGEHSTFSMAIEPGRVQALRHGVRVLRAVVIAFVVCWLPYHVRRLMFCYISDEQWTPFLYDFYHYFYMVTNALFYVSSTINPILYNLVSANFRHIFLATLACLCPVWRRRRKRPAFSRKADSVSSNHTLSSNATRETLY
CAL PDZ FP-2: blocks peptide binding to the human CAL PDZ domain | purified CAL PDZ, TMR-peptide fluorescence polarization, 1 h | inhibition, % at 24.9 µM | 300,000 tested, 0.92% active | AID 602252;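 active means mean inhibition of at least 30% with at least half of replicates also reaching 30%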;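 further: 0% = DMSO neutral control and 100% = excess unlabeled competitor peptide PRC23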
PKA-R1A act: PKA-R1A complex activation; P00514+P68181; activation, % at 11.4 µM; 340,000 tested, 0.083% active; PKA-R1A dissociation, Cy5-IP20 fluorescence polarization; scaled: DMSO 0%, 113 µM cGMP 100%; AID 504707;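 active means percent activation above the mean of all tested compounds plus 3 SD, cut at about 19% in these data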;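 further: higher means more PKAc released from R1A so a rise in polarization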
dFosB act-2: activators of mouse delta FosB homodimer DNA binding; 2,400 tested, under 10 active; activation, % at 24.9 µM; shares compounds with dFosB act-1; purified delta FosB, TAMRA-CDK5 oligo fluorescence polarization; normalised: neutral wells 0, positive control 100; AID 588690;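 active means highest replicate activation at or above 34% and every replicate reaching that threshold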;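 further: higher polarization means more probe DNA bound by delta FosB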
The depositor's hits bear a star; x = no result given.

SMILES | CAL PDZ FP-1 | PKA-R2B act | dFosB act-1 | NTR1 ag | CAL PDZ FP-2 | PKA-R1A act | dFosB act-2
COc1cccc(Nc2nc3ccc(C(=O)c4ccccc4)cc3n3cnnc23)c1 | -2 | -3 | 19* | 6 | 5 | -6 | 0
N#C/C(=C\c1cn(Cc2cccc(F)c2)c2ccccc12)C(=O)NCc1ccco1 | -1 | -11 | 37* | 11 | -2 | -6 | 5
CNc1ccccc1C(=O)OCC(=O)N1CCc2ccccc2C1 | x | 2 | x | x | x | 0 | x
Cc1cc(C)cc(NC(=O)CSc2nnc(NC(=O)C3CC3)s2)c1 | -3 | 0 | 28* | -4 | -6 | 2 | -2
COc1ccc(NC(=O)c2cc(CN3C(=O)c4ccccc4C3=O)ccc2OC)cn1 | 0 | -7 | 18* | 3 | -2 | 0 | 9
Cc1ccccc1Nc1nc(N)c2ccccc2n1 | -2 | -8 | -3 | 2 | -3 | -13 | x
CCc1ccccc1NC(=O)Cn1nnc(C(=O)NCc2cccs2)c1N | -1 | -1 | 40* | -1 | -4 | -4 | 0
CCCNC(=O)COc1ccc(-c2nn(C)c(=O)c3ccccc23)cc1 | -1 | -2 | -6 | 0 | -4 | 3 | x
COc1ccccc1NC(=O)Nc1nc(CC(=O)Nc2ccc(F)cc2)cs1 | -1 | -11 | 27* | 3 | -1 | -1 | 5
C[C@H]1CCCCO[C@H](CN(C)Cc2ccccc2)[C@@H](C)CN([C@@H](C)CO)C(=O)c2cc(NC(=O)CCC(F)(F)F)ccc2O1 | x | -1 | x | x | x | -3 | x
COc1ccc(Cl)cc1NC(=O)Cn1nnc(C(=O)NCc2ccc3c(c2)OCO3)c1N | 0 | -2 | 39* | 4 | x | -1 | 0
COc1ccc(CNC(=O)CC2C[C@H](C(=O)N3CCCCC3)[C@@]3(C)c4[nH]c5ccccc5c4CCN3C2=O)cc1OC (some centres undefined) | 0 | 1 | -11 | -1 | -6 | -2 | x
O=C(NC1CCS(=O)(=O)C1)c1c(NC(=O)C2COc3ccccc3O2)sc2c1CCCC2 (centres undefined) | x | -1 | 40* | 3 | 8 | -10 | 0
COc1ccc(Cl)cc1N1C(=O)CC(Sc2ccccc2N)C1=O (centres undefined) | 0 | -9 | 38* | 2 | x | 0 | -5
COc1cc(C(=O)NCCc2ccc(S(N)(=O)=O)cc2)ccc1OCc1c(C)noc1C | 0 | 7 | 26* | -1 | 1 | 5 | 2
CCN(CC)CCNC(=O)c1c(O)c2cc(OC)c(OC)cc2[nH]c1=O | -3 | -1 | 24* | 3 | -6 | 1 | 10
CC(Oc1cccc([N+](=O)[O-])c1)C(=O)NCCC1=CCCCC1 (centres undefined) | -4 | 4 | -5 | 1 | x | 6 | x
COc1cc(NC(=O)c2ccccc2)c(OC)cc1NC(=O)Cc1ccc(Br)cc1 | 2 | 11 | 21* | 12 | 0 | 15 | 8
CNC(=S)NNC(=O)c1cccc(N(C)C)c1 | -6 | 2 | -3 | 0 | -3 | 0 | x
Cc1ccc(S(=O)(=O)NCC2CCC(C(=O)NCCCN3CCC(C)CC3)CC2)cc1 (centres undefined) | x | 3 | x | x | x | 8 | x
COc1ccc(/C=C2\SC(=S)N(CC3CCCO3)C2=O)cc1 (centres undefined) | 0 | -14 | -7 | 5 | -4 | -5 | x
Cc1sc(NC(=O)Cn2c(=O)oc3ccccc32)nc1-c1ccc(Cl)cc1 | -2 | 0 | 40* | 26 | -1 | 2 | 6
CCOC(=O)C1=NNC(C(=O)c2ccc(C)cc2)C1c1ccc(C)cc1 (centres undefined) | -1 | -4 | 2 | 0 | 0 | -7 | x
CC1=C(O)C(=O)C(c2c(C)cc(C)c(Br)c2C)=C(O)C1=O | x | 2 | x | x | x | -3 | x
COc1ccc(N2CCN(S(=O)(=O)CCNC(=O)c3cccs3)CC2)cc1 | -1 | -5 | 0 | 1 | -2 | 12 | x
SMILES | CAL PDZ FP-1 | PKA-R2B act | dFosB act-1 | NTR1 ag | CAL PDZ FP-2 | PKA-R1A act | dFosB act-2
Cn1cnnc1SC(C(=O)Nc1cc(Cl)cc(Cl)c1)c1ccccc1 (centres undefined) | -3 | -9 | 20* | -2 | -2 | -7 | 12
Cc1cc(C)c(OCC(=O)Nc2ccc(NC(=O)c3ccco3)cc2)c([N+](=O)[O-])c1 | 0 | -2 | 18* | x | 8 | 1 | 0
O=C(Nc1nc2ccc(F)cc2s1)c1ccc(N2CCCC2=O)cc1 | -1 | 10 | 25* | 0 | -1 | -22 | 0
COC(=O)N(C)C[C@@H]1OCc2ccccc2-c2c(n(C)c3ccccc23)C(=O)N([C@H](C)CO)C[C@@H]1C | x | -6 | x | x | x | 1 | x
CC(=O)c1ccc(NC(=O)CS(=O)(=O)c2cn(CC(=O)N3CCOCC3)c3ccccc23)cc1 | -2 | -1 | -2 | 1 | 0 | -11 | x
CCc1cc(-c2nnn(CCC3COCCO3)c2C(C)(C)O)ccc1-c1cn(CCc2c[nH]c3ccccc23)nn1 (centres undefined) | x | -2 | x | x | x | -4 | x
Clc1cccc(CNc2nc(-c3cccnc3)nc3ccccc23)c1 | -5 | 3 | 55* | 18 | x | -7 | 2
O=[N+]([O-])c1ccc(-c2nc(Cl)c3c(n2)CCCC3)o1 | x | 7 | x | x | x | 2 | x
O=C(NC(NC(=S)Nc1cc(Cl)ccc1Cl)C(Cl)(Cl)Cl)c1ccco1 (centres undefined) | -3 | 1 | 0 | 0 | -3 | 1 | x
O=C(O)C1CC=CCC1C(=O)Nc1ccccc1 (centres undefined) | -1 | -10 | -2 | -1 | 1 | 3 | x
Cc1ccc(O)c(C(=O)c2cnn(C(=O)c3cccc(S(=O)(=O)N(C)C)c3)c2)c1 | -2 | -5 | 13 | 0 | -2 | -7 | x
C[C@H]1CN([C@@H](C)CO)S(=O)(=O)c2ccc(Br)cc2O[C@H]1CN(C)C(=O)Cc1ccccn1 | x | 1 | x | x | x | -7 | x
COc1ccc(O)c(C(=O)c2cnn(C(=O)c3cccc(S(=O)(=O)N(C)C)c3)c2)c1 | 1 | 0 | 37* | 6 | x | 4 | 1
CC1CCC(C(=O)NC(C(=O)NCCc2ccc(S(N)(=O)=O)cc2)C(C)C)CC1 (centres undefined) | -1 | 1 | 21* | 0 | -1 | -4 | 5
O=c1[nH]c2cc3c(cc2cc1C(c1nnnn1Cc1ccccc1)N1CCCCCC1)OCCO3 (centres undefined) | 0 | -11 | 28* | -1 | -6 | -3 | 8
Cc1c(/C=N/N=C2\CCC3C4CCc5cc(O)ccc5C4CCC23C)cnn1C (centres undefined) | -1 | -3 | -1 | 4 | 0 | -7 | x
CCN(CC)CCN(C(=O)c1ccc(C(=O)c2ccccc2)cc1)c1nc2c(OC)cccc2s1 | 10 | 3 | 33* | 0 | -2 | -3 | 6
CCOc1ccc(S(=O)(=O)NCCC(=O)NC2CCC(C)CC2)cc1 (centres undefined) | 0 | -5 | -4 | 4 | -22 | 6 | x
